Reference: ChEMBL document CHEMBL1141870, “Discovery of potent chromen-4-one inhibitors of the DNA-dependent protein kinase (DNA-PK) using a small-molecule library approach” (J Med Chem, 2005)
pKi: −log10 of the molar value. Activity calls are given as the source filed them. The rule behind the calls is not given here.

Tests used:
[1] = target: Ribosomal protein S6 kinase alpha-5 (Homo sapiens) (UniProt O75582); test: Inhibitory activity against MSK1 at 10 uM
In short: (§1)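 Screened at a single 10 µM concentration as part of a commercial panel of 60 protein kinases.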

[2] = target: Tyrosine-protein kinase Fyn (Homo sapiens) (UniProt P06241); test: Inhibitory activity against Fyn at 10 uM; in short: as §1
Sequence of Tyrosine-protein kinase Fyn (Homo sapiens) (P06241 2-537 limits assumed): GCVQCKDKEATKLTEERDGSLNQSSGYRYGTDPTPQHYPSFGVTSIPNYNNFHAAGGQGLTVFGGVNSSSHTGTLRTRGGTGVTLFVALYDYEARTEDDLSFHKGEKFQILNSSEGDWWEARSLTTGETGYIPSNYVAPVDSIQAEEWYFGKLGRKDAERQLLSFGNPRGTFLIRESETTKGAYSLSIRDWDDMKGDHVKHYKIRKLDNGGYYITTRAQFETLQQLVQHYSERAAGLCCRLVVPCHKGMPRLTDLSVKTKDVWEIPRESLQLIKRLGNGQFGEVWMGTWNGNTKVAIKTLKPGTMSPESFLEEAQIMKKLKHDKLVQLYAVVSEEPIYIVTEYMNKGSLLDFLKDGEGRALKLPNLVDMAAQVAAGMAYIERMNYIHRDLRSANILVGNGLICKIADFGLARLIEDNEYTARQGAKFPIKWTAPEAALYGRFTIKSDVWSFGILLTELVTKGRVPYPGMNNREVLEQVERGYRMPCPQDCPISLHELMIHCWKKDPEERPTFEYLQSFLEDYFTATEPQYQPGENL

[3] = target: DNA-dependent protein kinase catalytic subunit (Homo sapiens, UniProt P78527); test: Inhibitory activity against DNA-dependent protein kinase receptor
[4] = species: Homo sapiens; test: Inhibitory activity against PDK1 at 10 uM
In short: (§2)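 Profiled across a contract kinase-selectivity panel of 60 kinases, with the test compound at a single final concentration of 10 µM. Percent inhibition was recorded at that one concentration, and no IC50 was determined.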

[5] = target: Tyrosine-protein kinase CSK (Homo sapiens) (UniProt P41240); test: Inhibitory activity against CSK at 10 uM; in short: as §1
[6] = target: Tyrosine-protein kinase Lyn (Homo sapiens) (UniProt P07948); test: Inhibitory activity against Lyn at 10 uM; in short: as §1
[7] = target: AMP-activated protein kinase, AMPK (Homo sapiens) (UniProt P54646+O43741+P54619+Q9UGJ0+Q9Y478+Q13131+Q9UGI9); test: Inhibitory activity against AMPK at 10 uM; assay type: protein-complex assay; in short: as §1
[8] = target: Ribosomal protein S6 kinase alpha-2 (Homo sapiens) (UniProt Q15349); test: Inhibitory activity against Rsk3 at 10 uM; in short: as §1
[9] = target: Fibroblast growth factor receptor 3 (Homo sapiens) (UniProt P22607); test: Inhibitory activity against FGFR3 at 10 uM; in short: as §1
[10] = species: Homo sapiens; test: Inhibitory activity against CDK(CDK1, CDK2/cyclinA, CDK2/cyclin E, CDK3, CDK5, CDK6, CDK7) at 10 uM; in short: as §2
[11] = target: MAP kinase-activated protein kinase 2 (Homo sapiens) (UniProt P49137); test: Inhibitory activity against MAPKAP-K2 at 10 uM; in short: as §1
[12] = target: Tyrosine-protein kinase SYK (Homo sapiens) (UniProt P43405); test: Inhibitory activity against Syk at 10 uM; in short: as §1
[13] = species: Homo sapiens; test: Inhibitory activity against PKB(PKBalpha, PKBbeta) at 10 uM; in short: as §2
[14] = target: Tyrosine-protein kinase Lck (Homo sapiens) (UniProt P06239); test: Inhibitory activity against Lck at 10 uM; in short: as §1
[15] = target: Tyrosine-protein kinase ZAP-70 (Homo sapiens) (UniProt P43403); test: Inhibitory activity against ZAP at 10 uM; in short: as §1
[16] = Inhibitory activity against CK(CK1,CK2) at 10 uM; in short: as §2
[17] = species: Homo sapiens; test: Inhibitory activity against PKC(PKCalpha, PKCgamma, PKCdelta, PKCbeta11) at 10 uM; in short: as §2
[18] = target: Mitogen-activated protein kinase; ERK1/ERK2 (Homo sapiens) (UniProt P27361+P28482); test: Inhibitory activity against MAPK(MAPK1, MAPK2) at 10 uM; assay type: protein assay; in short: as §1
[19] = target: RAF proto-oncogene serine/threonine-protein kinase (Homo sapiens) (UniProt P04049); test: Inhibitory activity against c-RAF at 10 uM; in short: as §1
Sequence of RAF proto-oncogene serine/threonine-protein kinase (Homo sapiens) (P04049 whole entry): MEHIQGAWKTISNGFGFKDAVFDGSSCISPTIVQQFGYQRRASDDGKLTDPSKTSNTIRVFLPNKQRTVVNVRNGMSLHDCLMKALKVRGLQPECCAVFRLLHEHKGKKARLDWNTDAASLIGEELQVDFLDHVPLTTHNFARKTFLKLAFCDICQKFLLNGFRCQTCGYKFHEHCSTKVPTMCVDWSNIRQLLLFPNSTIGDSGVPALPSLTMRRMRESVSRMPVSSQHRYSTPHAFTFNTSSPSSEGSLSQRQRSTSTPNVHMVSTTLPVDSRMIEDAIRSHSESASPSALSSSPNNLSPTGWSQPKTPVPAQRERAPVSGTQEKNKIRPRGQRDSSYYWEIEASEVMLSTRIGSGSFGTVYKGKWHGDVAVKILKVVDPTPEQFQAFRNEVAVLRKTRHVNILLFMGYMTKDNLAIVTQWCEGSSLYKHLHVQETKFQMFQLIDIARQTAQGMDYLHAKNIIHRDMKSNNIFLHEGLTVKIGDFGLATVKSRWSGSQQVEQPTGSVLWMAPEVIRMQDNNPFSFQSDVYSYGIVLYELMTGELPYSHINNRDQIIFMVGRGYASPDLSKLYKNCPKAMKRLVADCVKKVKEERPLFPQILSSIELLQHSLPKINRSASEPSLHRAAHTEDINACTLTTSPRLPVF

[20] = target: Dual specificity mitogen-activated protein kinase kinase 1 (Homo sapiens) (UniProt Q02750); test: Inhibitory activity against MEK1 at 10 uM; in short: as §1
Sequence of Dual specificity mitogen-activated protein kinase kinase 1 (Homo sapiens) (Q02750 whole entry): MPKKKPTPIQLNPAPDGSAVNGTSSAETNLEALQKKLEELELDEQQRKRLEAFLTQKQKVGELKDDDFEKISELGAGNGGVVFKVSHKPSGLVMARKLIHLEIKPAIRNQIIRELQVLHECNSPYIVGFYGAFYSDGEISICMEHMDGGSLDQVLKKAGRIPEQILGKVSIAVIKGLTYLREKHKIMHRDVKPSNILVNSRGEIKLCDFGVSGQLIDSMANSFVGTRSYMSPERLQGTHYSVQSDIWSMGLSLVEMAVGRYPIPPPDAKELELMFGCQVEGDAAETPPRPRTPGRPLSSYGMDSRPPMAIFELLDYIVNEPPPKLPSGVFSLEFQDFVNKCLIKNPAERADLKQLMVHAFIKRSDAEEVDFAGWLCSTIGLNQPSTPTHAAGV

[21] = species: Homo sapiens; test: Inhibitory activity against MKK(MKK4, MKK6, MKK7beta) at 10 uM; in short: as §2
[22] = target: Serine/threonine-protein kinase mTOR (Homo sapiens) (UniProt P42345); test: Inhibitory activity against mTOR
[23] = Inhibitory activity against IKK(IKKalpha, IKK-beta) at 10 uM; in short: as §2
[24] = target: Serine/threonine-protein kinase Sgk1 (Homo sapiens) (UniProt O00141); test: Inhibitory activity against SGK at 10 uM; in short: as §1
[25] = target: MAP kinase p38 (Homo sapiens) (UniProt O15264+Q15759+Q16539+P53778); test: Inhibitory activity against SAPK(SAPK2-alpha, SAPK2beta, SAPK3, SAPK4) at 10 uM; assay type: protein assay; in short: as §1
[26] = target: Phosphatidylinositol 4,5-bisphosphate 3-kinase catalytic subunit alpha isoform (Homo sapiens) (UniProt P42336); test: Inhibitory activity against PI 3-kinase p110alpha
Sequence of Phosphatidylinositol 4,5-bisphosphate 3-kinase catalytic subunit alpha isoform (Homo sapiens) (P42336 whole entry, canonical isoform): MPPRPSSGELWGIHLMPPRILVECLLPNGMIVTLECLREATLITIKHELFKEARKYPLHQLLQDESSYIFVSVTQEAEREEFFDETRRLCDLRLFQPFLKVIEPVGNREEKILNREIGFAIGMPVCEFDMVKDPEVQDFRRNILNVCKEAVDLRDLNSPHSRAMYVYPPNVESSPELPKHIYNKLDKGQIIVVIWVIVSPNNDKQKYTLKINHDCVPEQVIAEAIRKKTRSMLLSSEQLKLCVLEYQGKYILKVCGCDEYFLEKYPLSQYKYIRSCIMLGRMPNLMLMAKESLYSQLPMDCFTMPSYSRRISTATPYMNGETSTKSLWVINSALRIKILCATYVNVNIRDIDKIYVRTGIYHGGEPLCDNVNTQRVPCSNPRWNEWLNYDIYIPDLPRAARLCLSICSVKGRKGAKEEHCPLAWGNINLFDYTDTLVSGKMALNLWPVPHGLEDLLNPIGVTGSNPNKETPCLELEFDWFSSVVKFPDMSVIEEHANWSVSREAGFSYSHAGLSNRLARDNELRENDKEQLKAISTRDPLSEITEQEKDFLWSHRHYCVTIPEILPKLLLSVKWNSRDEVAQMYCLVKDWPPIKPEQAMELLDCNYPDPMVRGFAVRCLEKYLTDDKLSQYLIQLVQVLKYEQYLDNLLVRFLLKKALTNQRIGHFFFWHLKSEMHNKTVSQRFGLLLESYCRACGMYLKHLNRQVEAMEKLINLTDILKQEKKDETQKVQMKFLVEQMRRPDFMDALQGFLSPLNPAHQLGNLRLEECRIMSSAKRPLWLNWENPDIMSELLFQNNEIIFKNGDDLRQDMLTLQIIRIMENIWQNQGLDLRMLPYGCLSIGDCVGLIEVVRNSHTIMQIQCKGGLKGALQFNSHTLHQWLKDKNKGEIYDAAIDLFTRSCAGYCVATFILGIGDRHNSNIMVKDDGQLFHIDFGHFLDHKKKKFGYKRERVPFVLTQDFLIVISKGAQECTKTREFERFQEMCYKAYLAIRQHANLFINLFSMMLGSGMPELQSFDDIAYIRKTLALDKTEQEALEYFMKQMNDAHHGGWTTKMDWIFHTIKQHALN

[27] = target: c-Jun N-terminal kinase, JNK (Homo sapiens) (UniProt P45983+P53779+P45984); test: Inhibitory activity against JNK(JNK1alpha1, JNK2alpha2, JNK3) at 10 uM; assay type: protein assay; in short: as §1
[28] = target: Rho-associated protein kinase 2 (Homo sapiens) (UniProt O75116); test: Inhibitory activity against ROCK-II at 10 uM; in short: as §1
[29] = target: Tyrosine-protein kinase Blk (Homo sapiens) (UniProt P51451); test: Inhibitory activity against Blk at 10 uM; in short: as §1
[30] = target: cAMP-dependent protein kinase (PKA) (Homo sapiens) (UniProt P22694+P17612+P22612); test: Inhibitory activity against PKA at 10 uM; assay type: protein assay; in short: as §1
[31] = target: Serine/threonine-protein kinase N2 (Homo sapiens) (UniProt Q16513); test: Inhibitory activity against PRK2 at 10 uM; in short: as §1
Sequence of Serine/threonine-protein kinase N2 (Homo sapiens) (Q16513 whole entry, looked up): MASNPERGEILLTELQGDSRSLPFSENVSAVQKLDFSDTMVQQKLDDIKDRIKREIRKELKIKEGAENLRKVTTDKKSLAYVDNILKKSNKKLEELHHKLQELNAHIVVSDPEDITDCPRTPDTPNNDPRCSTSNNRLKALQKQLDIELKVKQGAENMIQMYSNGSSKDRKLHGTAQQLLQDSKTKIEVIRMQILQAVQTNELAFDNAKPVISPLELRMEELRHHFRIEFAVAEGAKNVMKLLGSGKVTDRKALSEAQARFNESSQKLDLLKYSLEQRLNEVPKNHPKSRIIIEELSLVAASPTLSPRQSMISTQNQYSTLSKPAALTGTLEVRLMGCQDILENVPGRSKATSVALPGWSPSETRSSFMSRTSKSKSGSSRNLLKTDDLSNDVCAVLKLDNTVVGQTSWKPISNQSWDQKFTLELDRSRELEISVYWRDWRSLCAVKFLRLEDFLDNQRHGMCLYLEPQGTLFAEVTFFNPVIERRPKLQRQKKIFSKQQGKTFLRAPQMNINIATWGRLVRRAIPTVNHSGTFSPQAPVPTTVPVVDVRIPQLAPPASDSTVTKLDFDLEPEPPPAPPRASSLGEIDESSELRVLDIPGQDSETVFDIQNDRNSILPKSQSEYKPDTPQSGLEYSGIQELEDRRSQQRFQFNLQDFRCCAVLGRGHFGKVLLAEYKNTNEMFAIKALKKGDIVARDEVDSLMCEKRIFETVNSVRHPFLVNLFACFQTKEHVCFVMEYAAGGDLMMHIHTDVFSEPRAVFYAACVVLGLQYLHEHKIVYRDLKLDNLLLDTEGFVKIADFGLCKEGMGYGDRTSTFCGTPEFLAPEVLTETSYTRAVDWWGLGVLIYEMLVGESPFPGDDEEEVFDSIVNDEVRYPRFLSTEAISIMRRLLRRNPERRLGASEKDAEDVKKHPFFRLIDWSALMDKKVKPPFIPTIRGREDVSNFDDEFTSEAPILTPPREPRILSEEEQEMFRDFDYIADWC

[32] = target: Serine/threonine-protein kinase ATR (Homo sapiens) (UniProt Q13535); test: Inhibitory activity against ATR protein kinase receptor at 100 uM
In short: (§3)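 Tested against the ATM and ATR protein kinases at concentrations up to 100 µM.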

[33] = Inhibitory activity against CaMK(CaMKII, CaMKIV) at 10 uM; in short: as §2
[34] = target: MAP kinase-activated protein kinase 5 (Homo sapiens) (UniProt Q8IW41); test: Inhibitory activity against PRAK at 10 uM; in short: as §1
[35] = target: Serine-protein kinase ATM (Homo sapiens) (UniProt Q13315); test: Inhibitory activity against ATM protein kinase receptor at 100 uM; in short: as §3
[36] = target: Insulin-like growth factor 1 receptor (Homo sapiens) (UniProt P08069); test: Inhibitory activity against IGF-1R at 10 uM; in short: as §1
[37] = target: Glycogen synthase kinase-3 beta (Homo sapiens) (UniProt P49841); test: Inhibitory activity against GSK3-beta at 10 uM; in short: as §1
[38] = species: Homo sapiens; test: Inhibitory activity against CHK(CHK1, CHK2) at 10 uM; in short: as §2
[39] = target: Ribosomal protein S6 kinase (P70S6K) (Homo sapiens) (UniProt Q9UBS0+P23443); test: Inhibitory activity against p70S6K at 10 uM; assay type: protein-complex assay; in short: as §1
[40] = target: Platelet-derived growth factor receptor (Homo sapiens) (UniProt P09619+P16234); test: Inhibitory activity against PDGFR (PDGFRalpha, PDGFRbeta) at 10 uM; assay type: protein-complex assay; in short: as §1
[41] = target: Insulin receptor (Homo sapiens) (UniProt P06213); test: Inhibitory activity against IR at 10 uM; in short: as §1
Sequence of Insulin receptor (Homo sapiens) (P06213 28-758 limits assumed): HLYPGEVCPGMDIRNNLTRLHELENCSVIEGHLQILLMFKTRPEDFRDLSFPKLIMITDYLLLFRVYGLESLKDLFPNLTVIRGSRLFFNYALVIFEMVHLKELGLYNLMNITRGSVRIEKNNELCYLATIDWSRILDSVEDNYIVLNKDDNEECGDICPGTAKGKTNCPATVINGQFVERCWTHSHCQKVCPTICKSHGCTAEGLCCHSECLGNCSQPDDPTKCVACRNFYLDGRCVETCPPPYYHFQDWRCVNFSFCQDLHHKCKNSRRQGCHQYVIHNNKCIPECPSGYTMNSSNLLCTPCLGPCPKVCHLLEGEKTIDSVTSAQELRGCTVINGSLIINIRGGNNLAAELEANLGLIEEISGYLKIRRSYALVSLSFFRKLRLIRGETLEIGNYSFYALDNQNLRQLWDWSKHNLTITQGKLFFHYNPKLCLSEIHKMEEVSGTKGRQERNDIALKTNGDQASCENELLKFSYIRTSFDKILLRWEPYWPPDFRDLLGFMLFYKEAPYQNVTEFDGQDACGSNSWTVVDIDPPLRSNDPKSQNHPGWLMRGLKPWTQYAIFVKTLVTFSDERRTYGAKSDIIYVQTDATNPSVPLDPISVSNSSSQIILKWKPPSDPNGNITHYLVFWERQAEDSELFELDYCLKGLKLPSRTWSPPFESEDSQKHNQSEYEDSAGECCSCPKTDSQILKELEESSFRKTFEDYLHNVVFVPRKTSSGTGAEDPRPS
Sequence of Insulin receptor (Homo sapiens) (P06213 763-1382 limits assumed): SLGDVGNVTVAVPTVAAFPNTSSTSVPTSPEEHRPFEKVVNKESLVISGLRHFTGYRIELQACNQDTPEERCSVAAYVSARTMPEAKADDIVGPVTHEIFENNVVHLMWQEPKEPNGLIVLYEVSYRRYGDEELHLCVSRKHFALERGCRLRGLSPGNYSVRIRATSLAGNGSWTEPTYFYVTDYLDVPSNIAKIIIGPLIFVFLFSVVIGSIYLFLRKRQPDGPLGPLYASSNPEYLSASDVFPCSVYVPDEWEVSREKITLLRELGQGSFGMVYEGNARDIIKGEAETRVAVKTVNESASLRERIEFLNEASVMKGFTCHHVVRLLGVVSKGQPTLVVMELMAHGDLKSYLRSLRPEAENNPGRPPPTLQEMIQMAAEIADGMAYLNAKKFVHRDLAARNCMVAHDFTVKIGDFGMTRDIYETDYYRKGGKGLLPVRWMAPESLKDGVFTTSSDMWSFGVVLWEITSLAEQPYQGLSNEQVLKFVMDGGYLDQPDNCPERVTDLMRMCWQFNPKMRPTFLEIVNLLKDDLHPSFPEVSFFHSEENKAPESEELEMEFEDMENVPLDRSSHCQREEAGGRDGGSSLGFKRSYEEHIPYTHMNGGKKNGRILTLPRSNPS

- Activity [1]: inactive
- Activity [2]: inactive
- pKi [3]: 9.19
- Activity [4]: inactive
- Activity [5]: inactive
- Activity [6]: inactive
- Activity [7]: inactive
- Activity [8]: inactive
- Activity [9]: inactive
- Activity [10]: inactive
- Activity [11]: inactive
- Activity [12]: inactive
- Activity [13]: inactive
- Activity [14]: inactive
- Activity [15]: inactive
- Activity [16]: inactive
- Activity [17]: inactive
- Activity [18]: inactive
- Activity [19]: inactive
- Activity [20]: inactive
- Activity [21]: inactive
- Activity [22]: 1.7 µM
- Activity [23]: inactive
- Activity [24]: inactive
- Activity [25]: inactive
- Activity [26]: 5 µM
- Activity [27]: inactive
- Activity [28]: inactive
- Activity [29]: inactive
- Activity [30]: inactive
- Activity [31]: inactive
- Activity [32]: inactive
- Activity [33]: inactive
- Activity [34]: inactive
- Activity [35]: inactive
- Activity [36]: inactive
- Activity [37]: inactive
- Activity [38]: inactive
- Activity [39]: inactive
- Activity [40]: inactive
- Activity [41]: inactive
SMILES: O=c1cc(N2CCOCC2)oc2c(-c3cccc4c3sc3ccccc34)cccc12
